Converted amounts (≈) assume the structure as drawn. The source made the active and inactive calls. No cut-off for these calls is given here.
Legend:
Escherichia coli [1] = test: Antimicrobial activity against Escherichia coli at 500 ug/disc after 24 hrs by disc diffusion method; format: functional; conditions: for zone of inhibition at 500 µg/disc: read-out: DIZ
Escherichia coli [2] = test: Antimicrobial activity against Escherichia coli at 1000 ug/disc after 24 hrs by disc diffusion method; format: functional; conditions: for zone of inhibition at 1000 µg/disc: read-out: DIZ
Bacillus subtilis [3] = test: Antimicrobial activity against Bacillus subtilis at 500 ug/disc after 24 hrs by disc diffusion method; format: functional; conditions: for zone of inhibition at 500 µg/disc: read-out: DIZ
Bacillus subtilis [4] = test: Antimicrobial activity against Bacillus subtilis at 1000 ug/disc after 24 hrs by disc diffusion method; format: functional; conditions: for zone of inhibition at 1000 µg/disc: read-out: DIZ
[5] = system: Staphylococcus epidermidis; test: Antimicrobial activity against Staphylococcus epidermidis at 500 ug/disc after 24 hrs by disc diffusion method; format: functional
[6] = system: Staphylococcus epidermidis; test: Antimicrobial activity against Staphylococcus epidermidis at 1000 ug/disc after 24 hrs by disc diffusion method; format: functional; conditions: for zone of inhibition at 1000 µg/disc: read-out: DIZ
Klebsiella pneumoniae [7] = test: Antimicrobial activity against Klebsiella pneumoniae at 500 ug/disc after 24 hrs by disc diffusion method; format: functional; conditions: for zone of inhibition at 500 µg/disc: read-out: DIZ
Klebsiella pneumoniae [8] = test: Antimicrobial activity against Klebsiella pneumoniae at 1000 ug/disc after 24 hrs by disc diffusion method; format: functional; conditions: for zone of inhibition at 1000 µg/disc: read-out: DIZ
Listeria monocytogenes [9] = test: Antimicrobial activity against Listeria monocytogenes at 500 ug/disc after 24 hrs by disc diffusion method; format: functional
Listeria monocytogenes [10] = test: Antimicrobial activity against Listeria monocytogenes at 1000 ug/disc after 24 hrs by disc diffusion method; format: functional
Salmonella typhimurium [11] = test: Antimicrobial activity against Salmonella Typhimurium at 500 ug/disc after 24 hrs by disc diffusion method; format: functional, Salmonella enterica subsp. enterica serovar Typhimurium; conditions: for zone of inhibition at 500 µg/disc: Salmonella enterica, read-out: DIZ
Salmonella typhimurium [12] = test: Antimicrobial activity against Salmonella Typhimurium at 1000 ug/disc after 24 hrs by disc diffusion method; format: functional, Salmonella enterica subsp. enterica serovar Typhimurium; conditions: for zone of inhibition at 1000 µg/disc: Salmonella enterica, read-out: DIZ
Staphylococcus aureus [13] = test: Antimicrobial activity against Staphylococcus aureus at 500 ug/disc after 24 hrs by disc diffusion method; format: functional
Summary of the method: (§1)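 Disc diffusion on 2.4% Mueller-Hinton agar inoculated with the strain. Paper discs 6 mm across were loaded with test compound and placed on the agar. Plates were incubated at 37 °C for 24 h. Read-out was the diameter of the inhibition zone in mm.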

Staphylococcus aureus [14] = test: Antimicrobial activity against Staphylococcus aureus at 1000 ug/disc after 24 hrs by disc diffusion method; format: functional
Staphylococcus aureus [15] = test: Antimicrobial activity against methicillin-resistant Staphylococcus aureus strain 1 TB3G at 500 ug/disc after 24 hrs by disc diffusion method; format: functional; summary of the method: as §1
Staphylococcus aureus [16] = test: Antimicrobial activity against methicillin-resistant Staphylococcus aureus strain 1 TB3G at 1000 ug/disc after 24 hrs by disc diffusion method; format: functional; summary of the method: as §1
Staphylococcus aureus [17] = test: Antimicrobial activity against methicillin-resistant Staphylococcus aureus strain 2 TB4G at 500 ug/disc after 24 hrs by disc diffusion method; format: functional; summary of the method: as §1
Staphylococcus aureus [18] = test: Antimicrobial activity against methicillin-resistant Staphylococcus aureus strain 2 TB4G at 1000 ug/disc after 24 hrs by disc diffusion method; format: functional; summary of the method: as §1
Staphylococcus aureus [19] = test: Antimicrobial activity against methicillin-resistant Staphylococcus aureus strain 4 TB5G at 500 ug/disc after 24 hrs by disc diffusion method; format: functional; summary of the method: as §1
Staphylococcus aureus [20] = test: Antimicrobial activity against methicillin-resistant Staphylococcus aureus strain 4 TB5G at 1000 ug/disc after 24 hrs by disc diffusion method; format: functional; summary of the method: as §1
A549 [21] = test: Cytotoxicity against human A549 cells assessed as cell death at 1 ug after 48 hrs by MTT assay; format: functional
Summary of the method: (§2)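 A549 cells were grown in DMEM with 2 mmol L-glutamine, 10% FBS, penicillin (50 IU/mL) and streptomycin, at 37 °C and 5% CO2. 1×10^4 cells/well were plated and treated 24 h later with compound diluted in medium for 48 h. Controls were DMSO-matched and untreated wells. MTT 0.4 mg/mL in PBS was added for 4 h in the dark, then DMSO for 4 h. A540 was read and reported as % live cells relative to untreated.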

A549 [22] = test: Cytotoxicity against human A549 cells assessed as cell death at 2 ug after 48 hrs by MTT assay; format: functional; summary of the method: as §2
A549 [23] = test: Cytotoxicity against human A549 cells assessed as cell death at 5 ug after 48 hrs by MTT assay; format: functional; summary of the method: as §2
A549 [24] = test: Cytotoxicity against human A549 cells assessed as cell death at 10 ug after 48 hrs by MTT assay; format: functional; summary of the method: as §2
A549 [25] = test: Cytotoxicity against human A549 cells assessed as cell death at 25 ug after 48 hrs by MTT assay; format: functional; summary of the method: as §2
A549 [26] = test: Cytotoxicity against human A549 cells after 48 hrs by MTT assay; format: functional, cell-based; conditions: A549, 48 h
Summary of the method: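 A549 cells were kept in DMEM with 2 mM L-glutamine, 10% FBS, penicillin 50 IU/mL and streptomycin at 37 °C under 5% CO2. 1×10^4 cells per well were treated 24 h after seeding with compounds diluted in medium for 48 h. MTT (0.4 mg/mL in PBS) was added for 4 h in the dark, formazan was dissolved in DMSO for 4 h and absorbance read at 540 nm. Viability was expressed as % of untreated cells, and IC50 was derived.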

Chymase = target: T1, Chymase (Homo sapiens, UniProt P23946); test: Inhibition of human chymase
T1 sequence (P23946 whole entry): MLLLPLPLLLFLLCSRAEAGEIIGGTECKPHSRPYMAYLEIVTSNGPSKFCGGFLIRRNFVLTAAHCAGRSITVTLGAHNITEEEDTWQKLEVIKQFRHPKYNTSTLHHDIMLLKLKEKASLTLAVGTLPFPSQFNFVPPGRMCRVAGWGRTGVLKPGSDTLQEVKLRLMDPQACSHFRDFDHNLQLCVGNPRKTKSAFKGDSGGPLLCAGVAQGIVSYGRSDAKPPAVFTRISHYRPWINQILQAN

[27] = Inhibition of human elastase
[28] = Salmonella enterica subsp. enterica serovar Typhimurium

| SMILES | zone of inhibition at 500 µg/disc (Escherichia coli [1]) [mm] | zone of inhibition at 1000 µg/disc (Escherichia coli [2]) [mm] | zone of inhibition at 500 µg/disc (Bacillus subtilis [3]) [mm] | zone of inhibition at 1000 µg/disc (Bacillus subtilis [4]) [mm] | zone of inhibition at 1000 µg/disc [6] [mm] | zone of inhibition at 500 µg/disc (Klebsiella pneumoniae [7]) [mm] | diameter of the inhibition zone (DIZ) (Listeria monocytogenes [9]) | diameter of the inhibition zone (DIZ) (Listeria monocytogenes [10]) | diameter of the inhibition zone (DIZ) (Staphylococcus aureus [13]) | diameter of the inhibition zone (DIZ) (Staphylococcus aureus [14]) | diameter of the inhibition zone (DIZ) (Staphylococcus aureus [15]) | diameter of the inhibition zone (DIZ) (Staphylococcus aureus [16]) | diameter of the inhibition zone (DIZ) (Staphylococcus aureus [19]) | diameter of the inhibition zone (DIZ) (Staphylococcus aureus [20]) | Activity (A549 [21]) [%] | Activity (A549 [22]) [%] | Activity (A549 [23]) [%] | Activity (A549 [24]) [%] | Activity (A549 [25]) [%] | IC50 (A549 [26]) [µM] | other results |
| --- | --- | --- | --- | --- | --- | --- | --- | --- | --- | --- | --- | --- | --- | --- | --- | --- | --- | --- | --- | --- | --- |
| CC(C)CC(=O)O[C@H](c1ccccc1)c1cc(O)cc(=O)[nH]1 | 13 | 20 | 10 | 19 | 17 | 14 | inactive | inactive | inactive | inactive | inactive | inactive | inactive | inactive | 3.13 | 18.59 | 48.82 | 50.39 | 75.78 | 10 | zone of inhibition at 500 µg/disc ([5]; read-out: DIZ): 8 mm; zone of inhibition at 1000 µg/disc (Klebsiella pneumoniae [8]): 24 mm; zone of inhibition at 500 µg/disc (Salmonella typhimurium [11]): 12 mm; zone of inhibition at 1000 µg/disc (Salmonella typhimurium [12]): 20 mm; diameter of the inhibition zone (DIZ) (Staphylococcus aureus [17]): inactive; diameter of the inhibition zone (DIZ) (Staphylococcus aureus [18]): inactive |
| CC(C)CC(=O)OC(c1ccccc1)c1cc(O)cc(=O)[nH]1 (racemic) |  |  |  |  | 9 |  | inactive | inactive | inactive | inactive | inactive | inactive | inactive | inactive | 8.22 | 25.54 | 37.22 | 50.21 | 74.02 | 28 | IC50 (Chymase): 0.83 µM; IC50 [27]: 4.9 µg/mL (≈ 16.3 µM); diameter of the inhibition zone (DIZ) (Escherichia coli [1]): inactive; diameter of the inhibition zone (DIZ) (Escherichia coli [2]): inactive; diameter of the inhibition zone (DIZ) (Bacillus subtilis [3]): inactive; diameter of the inhibition zone (DIZ) (Bacillus subtilis [4]): inactive; diameter of the inhibition zone (DIZ) [5]: inactive; diameter of the inhibition zone (DIZ) (Klebsiella pneumoniae [7]): inactive; diameter of the inhibition zone (DIZ) (Klebsiella pneumoniae [8]): inactive; zone of inhibition at 500 µg/disc (Salmonella typhimurium [11]): 7 mm; zone of inhibition at 1000 µg/disc (Salmonella typhimurium [12]): 13 mm; diameter of the inhibition zone (DIZ) (Staphylococcus aureus [17]): inactive; diameter of the inhibition zone (DIZ) (Staphylococcus aureus [18]): inactive |
| CC(C)CC(=O)O[C@@H](c1ccccc1)c1cc(O)cc(=O)[nH]1 | 16 | 26 | 13 | 23 |  | 15 | inactive | inactive | inactive | inactive | inactive | inactive | inactive | inactive | 9.96 | 27.71 | 38.96 | 47.62 | 63.2 | 11 | diameter of the inhibition zone (DIZ) [5]: inactive; diameter of the inhibition zone (DIZ) [6]: inactive; zone of inhibition at 1000 µg/disc (Klebsiella pneumoniae [8]): 25 mm; diameter of the inhibition zone (DIZ) (Salmonella typhimurium [11]; [28]): inactive; diameter of the inhibition zone (DIZ) (Salmonella typhimurium [12]; [28]): inactive; zone of inhibition at 500 µg/disc (Staphylococcus aureus [17]; read-out: DIZ): 14 mm; zone of inhibition at 1000 µg/disc (Staphylococcus aureus [18]; read-out: DIZ): 26 mm |
